According to ChEMBL document CHEMBL1671640, “Antifungal activities of human beta-defensins HBD-1 to HBD-3 and their C-terminal analogs Phd1 to Phd3” (Antimicrob Agents Chemother, 2009):
Values after ≈ are worked out from the molar mass of the structure shown. Active and inactive are the calls of the source. No cut-off for these calls is given here. Where a SMILES comes first, the peptide text is derived from it. Bridges are numbered along the chain shown (N, C = ends).

Legend:
Candida albicans [1] = assay: Antifungal activity against Candida albicans ATCC 18804 after 24 hrs; assay type: functional; conditions: ATCC 18804, 24 h
Outline: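 Mid-log C. albicans (subcultured 2 h in YEPD after 20 h aerobic growth at 30°C), washed and resuspended at 10^6 cells/ml in 10 mM phosphate buffer pH 7.4. Exposed to peptides for 2 h at 30°C, then diluted, plated on YEPD agar and incubated 24 h at 30°C. MFC = concentration giving no viable colonies. Averages of three independent experiments in duplicate.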

Candida albicans [2] = assay: Fungicidal activity against Candida albicans ATCC 18804 at MFC pretreated with 50 uM carbonyl cyanide m-chlorophenylhydrazone for 2 hrs at 30 deg C; assay type: functional, organism-based
Outline: (§1)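 Mid-log cells at 10^6/ml in phosphate buffer were preincubated 2 h at 30°C with shaking with 5 mM sodium azide or 50 µM CCCP. Peptides were then added at MFC for 2 h at 30°C. Cells plated on YEPD agar for 24 h and colonies counted as percent killing. Three independent experiments in duplicate.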

Candida albicans [3] = assay: Fungicidal activity against Candida albicans ATCC 18804 at MFC pretreated with 5 mM sodium azide for 2 hrs at 30 deg C; assay type: functional, organism-based; outline: as §1
Candida albicans [4] = assay: Fungicidal activity against Candida albicans ATCC 18804 at MFC in presence of 25 mM NaCl; assay type: functional, organism-based
Outline: (§2)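 Mid-log cells at 10^6/ml in 10 mM phosphate buffer pH 7.4 containing added NaCl (25 or 100 mM), CaCl2 (0.5 or 5 mM) or MgCl2 (0.5 or 25 mM). Peptides at the stated multiple of MFC, 2 h at 30°C. Aliquots diluted and plated on YEPD agar for 24 h. Colonies counted and percent killing calculated. Three independent experiments in duplicate.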

Candida albicans [5] = assay: Fungicidal activity against Candida albicans ATCC 18804 at MFC in presence of 100 mM NaCl; assay type: functional, organism-based; outline: as §2
Candida albicans [6] = assay: Fungicidal activity against Candida albicans ATCC 18804 at MFC in presence of 0.5 mM Ca2+; assay type: functional, organism-based; outline: as §2
Candida albicans [7] = assay: Fungicidal activity against Candida albicans ATCC 18804 at MFC in presence of 0.5 mM Mg2+; assay type: functional, organism-based; outline: as §2
Candida albicans [8] = assay: Fungicidal activity against Candida albicans ATCC 18804 at MFC in presence of 5 mM CaCl2; assay type: functional, organism-based; outline: as §2
Candida albicans [9] = assay: Fungicidal activity against Candida albicans ATCC 18804 at MFC in presence of 0.5 mM MgCl2; assay type: functional, organism-based; outline: as §2
[10] = Toxicity in human Erythrocyte assessed as hemolysis upto 75 uM; assay type: cell-based
Outline: (§3)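 Human erythrocytes from heparinized blood, washed three times in 5 mM HEPES pH 7.4 with 150 mM NaCl. 10^7 cells/ml incubated with a range of peptide concentrations for 30 min at 37°C with gentle mixing. Supernatant absorbance read at 540 nm. 0.1% Triton X-100 lysis taken as maximum.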

[11] = Toxicity in human Erythrocyte assessed as hemolysis at 100 uM; assay type: cell-based; conditions: erythrocytes, read-out: Activity; outline: as §3
[12] = Drug localization in membranes of Candida albicans ATCC 18804 at 50% MFC by confocal microscopy; assay type: ADME
Outline: (§4)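 C. albicans treated 15 min at 30°C with N-terminally carboxyfluorescein-labelled peptides at 50% MFC plus 4 µg/ml propidium iodide. Untreated cells served as control. Examined by confocal microscopy using 488- and 543-nm laser lines, 63× water objective and 1 airy unit optical sections.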

Candida albicans [13] = assay: Induction of membrane damage in Candida albicans ATCC 18804 at 50% MFC by propidium iodide staining; assay type: functional, organism-based; outline: as §4
Candida albicans [14] = assay: Drug uptake in Candida albicans ATCC 18804 assessed as cellular localization at MFC50 by confocal fluorescence microscopy; assay type: ADME, organism-based; conditions: in vivo; outline: as §4
Candida albicans [15] = assay: Fungicidal activity against Candida albicans ATCC 18804 assessed as […] killing rate at 2 times MFC in presence of 100 mM NaCl; assay type: functional; outline: as §2
Candida albicans [16] = assay: Induction of membrane damage in Candida albicans ATCC 18804 by Sytox green dye influx assay; assay type: functional, organism-based
Outline: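 Mid-log cells (10^7 CFU/ml) washed and resuspended in phosphate buffer with 1 µM Sytox green at 30°C. Once basal fluorescence was constant, peptide was added and the fluorescence increase recorded at excitation 488 nm and emission 540 nm.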

Candida albicans [17] = assay: Fungicidal activity against Candida albicans ATCC 18804 at MFC in presence of 25 mM MgCl2; assay type: functional, organism-based; outline: as §2

Row | Drug uptake [12] | Drug uptake (Candida albicans [14]) | SMILES | MFC (Candida albicans [1]) | fungicidal activity (active/not active) (Candida albicans [2]) | inhibition (Candida albicans [3]) | inhibition (Candida albicans [4]) | inhibition (Candida albicans [5]) | inhibition (Candida albicans [6]) | inhibition (Candida albicans [7]) | inhibition (Candida albicans [8]) | inhibition (Candida albicans [9]) | Activity [10] | hemolysis at 100 µM [11] | Activity (Candida albicans [13]) | inhibition (percent killing) (Candida albicans [15]) | Activity (Candida albicans [16]) | inhibition (Candida albicans [17])
1 | Active | Active | CC[C@H](C)[C@@H]1NC(=O)[C@H](CCCCN)NC(=O)[C@H]([C@@H](C)O)NC(=O)[C@H](Cc2ccccc2)NC(=O)[C@H]([C@@H](C)CC)NC(=O)[C@@H]2CCCN2C(=O)[C@@H](NC(=O)[C@H](C)N)CSSC[C@@H](C(=O)N[C@@H](CCCCN)C(=O)O)NC(=O)[C@H](CCCCN)NC(=O)[C@H](C)NC(=O)[C@H](CCCCN)NC(=O)CNC(=O)[C@H](CCCNC(=N)N)NC(=O)[C@H](Cc2ccc(O)cc2)NC(=O)[C@H]([C@@H](C)O)NC(=O)CNC(=O)[C@H](CCC(N)=O)NC1=O (H-ACPIFTKIQGTYRGKAKCK-OH; disulfide 2-18) | 18 µM (≈ 38 µg/mL) | Active | Active | Active | inactive | Active | Active | inactive | Active | Non-toxic | 15% | Active | 50% | Active | –
2 | – | – | CC[C@H](C)[C@@H]1NC(=O)[C@H](CCCCN)NC(=O)[C@H]([C@@H](C)O)NC(=O)[C@H](Cc2ccccc2)NC(=O)[C@H]([C@@H](C)CC)NC(=O)[C@@H]2CCCN2C(=O)[C@@H]2CSSC[C@@H](C(=O)N[C@@H](CCCCN)C(=O)O)NC(=O)[C@@H]3CSSC[C@H](NC(=O)[C@H](CC(N)=O)NC(=O)[C@H](Cc4ccc(O)cc4)NC(=O)[C@H](Cc4cnc[nH]4)NC(=O)[C@@H](N)CC(=O)O)C(=O)N[C@@H](C(C)C)C(=O)N[C@@H](CO)C(=O)N[C@@H](CO)C(=O)NCC(=O)NCC(=O)N[C@@H](CCC(N)=O)C(=O)N[C@@H](CSSC[C@H](NC(=O)[C@H]([C@@H](C)O)NC(=O)CNC(=O)[C@H](CCC(N)=O)NC1=O)C(=O)N[C@@H](Cc1ccc(O)cc1)C(=O)N[C@@H](CCCNC(=N)N)C(=O)NCC(=O)N[C@@H](CCCCN)C(=O)N[C@@H](C)C(=O)N[C@@H](CCCCN)C(=O)N3)C(=O)N[C@@H](CC(C)C)C(=O)N[C@@H](Cc1ccc(O)cc1)C(=O)N[C@@H](CO)C(=O)N[C@@H](C)C(=O)N2 (H-DHYNCVSSGGQCLYSACPIFTKIQGTCYRGKAKCCK-OH; disulfide 5-34, 12-27, 17-35) | 7 µM (≈ 27.5 µg/mL) | inactive | inactive | inactive | inactive | – | – | inactive | Active | – | – | – | 50% | – | –
3 | Active | Active | CC[C@H](C)[C@@H]1NC(=O)[C@H](CCC(N)=O)NC(=O)[C@H](CCCCN)NC(=O)[C@H](Cc2ccc(O)cc2)NC(=O)[C@H](CCCNC(=N)N)NC(=O)[C@H](CCCNC(=N)N)NC(=O)[C@@H]2CCCN2C(=O)[C@@H](NC(=O)[C@@H](N)Cc2ccccc2)CSSC[C@@H](C(=O)N[C@@H](CCCCN)C(=O)O)NC(=O)[C@H](CCCCN)NC(=O)[C@H]([C@@H](C)O)NC(=O)CNC(=O)[C@@H]2CCCN2C(=O)[C@H](CC(C)C)NC(=O)CNC(=O)[C@H]([C@@H](C)O)NC(=O)CNC1=O (H-FCPRRYKQIGTGLPGTKCK-OH; disulfide 2-18) | 18 µM (≈ 38.7 µg/mL) | Active | Active | Active | inactive | Active | Active | inactive | Active | Non-toxic | 15% | Active | 50% | Active | –
4 | Active | Active | CC[C@H](C)[C@@H]1NC(=O)[C@H](CCC(N)=O)NC(=O)[C@H](CCC(=O)O)NC(=O)[C@H](CCC(=O)O)NC(=O)[C@H](CCCCN)NC(=O)[C@@H]2CCCN2C(=O)[C@H](CC(C)C)NC(=O)[C@@H](NC(=O)[C@@H](N)CO)CSSC[C@@H](C(=O)N[C@@H](CCCNC(=N)N)C(=O)N[C@@H](CCCNC(=N)N)C(=O)N[C@@H](CCCCN)C(=O)N[C@@H](CCCCN)C(=O)O)NC(=O)[C@H](CCCCN)NC(=O)[C@H](CCCNC(=N)N)NC(=O)CNC(=O)[C@H](CCCNC(=N)N)NC(=O)[C@H]([C@@H](C)O)NC(=O)[C@H](CO)NC(=O)[C@H](CCCCN)NC(=O)CNC1=O (H-SCLPKEEQIGKSTRGRKCRRKK-OH; disulfide 2-18) | 16 µM (≈ 41.4 µg/mL) | Active | Active | Active | inactive | Active | Active | – | – | Non-toxic | 15% | Active | 50% | Active | Active
